KCNK3 block – human KCNK3 channel inhibitors, primary screen, CHO cells, FluxOR thallium flux, B-score; FluxOR fluorescence; stronger effect = lower value; B-score at 10 µM; hit rate 0.84% among 340,000;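 active = B-score under library mean minus 4 SD, starting fluorescence ratio at most library mean plus 5 SD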;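 also: more negative B-score means stronger inhibition of thallium flux through KCNK3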
Target sequence (O14649 whole entry, looked up): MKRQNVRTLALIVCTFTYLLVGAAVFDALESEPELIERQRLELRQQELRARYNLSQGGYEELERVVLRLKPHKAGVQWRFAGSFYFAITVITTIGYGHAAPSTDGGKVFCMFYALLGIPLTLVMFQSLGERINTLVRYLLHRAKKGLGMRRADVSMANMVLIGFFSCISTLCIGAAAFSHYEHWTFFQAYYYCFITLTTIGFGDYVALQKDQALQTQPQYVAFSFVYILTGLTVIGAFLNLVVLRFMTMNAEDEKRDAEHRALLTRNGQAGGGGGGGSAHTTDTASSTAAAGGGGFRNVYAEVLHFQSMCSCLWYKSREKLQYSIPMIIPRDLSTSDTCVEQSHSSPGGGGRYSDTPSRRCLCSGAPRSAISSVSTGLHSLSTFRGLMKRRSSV
KCNK9 inh – KCNK9 potassium channel inhibitors, primary screen, HEK293 cells, thallium flux. Potassium channel subfamily K member 9 (Homo sapiens), Q9NPC2. FluxOR thallium flux fluorescence; stronger effect = lower value. B-score at 10 µM. hit rate 1.2% among 310,000;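 active = ratio B-score over 3 SD below the library mean, with starting fluorescence within 5 SD of its mean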;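 also: negative B-score means less thallium flux so channel inhibition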
Target sequence (Q9NPC2 whole entry, looked up): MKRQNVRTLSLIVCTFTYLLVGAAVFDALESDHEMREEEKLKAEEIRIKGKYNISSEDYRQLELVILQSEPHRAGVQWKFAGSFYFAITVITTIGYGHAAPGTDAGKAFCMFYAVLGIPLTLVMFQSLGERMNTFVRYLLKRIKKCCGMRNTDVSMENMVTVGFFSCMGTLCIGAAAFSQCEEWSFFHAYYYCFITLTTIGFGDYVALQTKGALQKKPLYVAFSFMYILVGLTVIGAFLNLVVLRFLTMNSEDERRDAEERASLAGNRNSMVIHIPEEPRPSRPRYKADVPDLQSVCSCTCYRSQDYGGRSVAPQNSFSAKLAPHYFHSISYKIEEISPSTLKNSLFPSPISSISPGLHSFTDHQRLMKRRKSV
hERG protect – hERG rescue from dofetilide block, primary screen, cell-based, CHO-hERG, FluxOR thallium flux, dofetilide IC70; hit rate 0.51% among 310,000; Voltage-gated inwardly rectifying potassium channel KCNH2 (Homo sapiens), Q12809; activation (rescue from dofetilide block), less the hit threshold, % at 10 µM; dofetilide IC70 present; AID 1511, 2009;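 active = activation above the mean of controls blocked by dofetilide plus 5 SD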;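 also: thallium influx through hERG after potassium depolarization seen as dye fluorescence rise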
KCNQ1 block – inhibitors of human KCNQ1 channel, primary screen, cell-based, thallium flux, high-throughput | CHO-K1 KCNQ1, FluxOR thallium flux fluorescence; stronger effect = higher value | B-score at 10 µM | hit rate 1.3% among 310,000 | AID 2642, 2010;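 active = compounds whose thallium flux B-score, printed positive for inhibition, exceeds three library SD while starting fluorescence stays within three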;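 also: channel opened by potassium depolarization with thallium stimulus after 20 min compound exposure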
KCC2 mod – KCC2 cotransporter modulators, thallium flux, primary screen, cell-based, HEK293 KCC2, FluoZin-2 fluorescence, MLSMR; Solute carrier family 12 member 5 (Homo sapiens), Q9H2X9; B-score of Tl+ flux slope (higher = more flux/activation; lower = inhibition) at 10 µM; KCC2 cells, thallium flux FluoZin-2 fluorescence; hit rate 2.2% among 190,000;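 active = thallium flux slope and its plate-corrected score both differing from the plate sample mean at a set confidence after two filtering rounds, in either direction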;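 also: slope of fluorescence scaled to starting intensity during 10 to 20 s after thallium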
KCNQ1 pot – potentiators or activators of KCNQ1 channel, primary screen, cell-based, thallium flux, high-throughput | Potassium voltage-gated channel subfamily KQT member 1 (Homo sapiens), P51787 | CHO-K1 KCNQ1, thallium flux FluxOR fluorescence; stronger effect = higher value | B-score at 10 µM | hit rate 0.35% among 310,000 | AID 2648, 2010;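 active = fluorescence ratio B-score, a plate-corrected score, at least three library SD, with initial intensity B-score within 5 SD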
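Assay system: CHO-K1 cells stably expressing KCNQ1. Medium: assay buffer for compound exposure, DMSO matched across wells. Timing: 37 °C overnight plating, 90-min dark dye load, 20-min compound pretreatment. Signal: kinetic FluxOR fluorescence, 10 s baseline plus 110 s post-stimulus.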
KCC2 sec1 – KCC2 modulators in sodium-free buffer, confirmation, cell-based, HEK293 KCC2, thallium flux, secondary assay | hit rate 15% among 3,700 | FluoZin2 fluorescence; stronger effect = higher value | shares compounds with KCC2 mod | normalised thallium flux (F/F0 slope) at 10 µM;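 active = thallium flux slope above the same plate's solvent-only control mean plus 3 SD; inconclusive = the two replicate wells disagree; inactive = no significant difference from solvent-only control wells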
KCC2 bumet counter – thallium flux persisting under bumetanide in KCC2 cells, confirmation, counter-screen for KCC2 modulator project, cell-based, HEK293 KCC2, FluoZin2, secondary assay 3. shares compounds with KCC2 mod. HEK293-KCC2 + bumetanide/ouabain; stronger effect = higher value. normalized thallium flux at 10 µM. hit rate 49% among 3,700;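 active = thallium entry rate above the same plate's blocked-transporter control wells by more than 3 SD; inconclusive = the two repeat wells disagree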;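 also: raw slope of fluorescence over initial fluorescence between 10 and 20 s after thallium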
KCC2 sec2 – KCC2 modulators without ouabain present, confirmation, cell-based, HEK293 KCC2, thallium flux, FluoZin2, secondary assay 2. AID 1715, 2009. thallium flux FluoZin2 fluorescence; actives lie on both sides; F/F0 rise rate, 10–20 s post-thallium. normalized thallium flux at 10 µM. shares compounds with KCC2 mod. hit rate 23% among 3,700;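 active = thallium flux slope more than 3 SD above or below the plate's solvent-only control mean, mostly below; inconclusive = the two repeat wells disagreed; inactive = no significant shift from solvent-only controls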;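 also: raw slope with 0.1% DMSO as baseline and bumetanide as block control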
HEK counter1 – thallium flux modulation in parental HEK cells, confirmation, counter-screen for KCC2 modulator project, cell-based, counterscreen 1 | thallium flux rate (normalised fluorescence) at 10 µM | hit rate 46% among 3,700 | HEK293 parental cells, thallium flux FluoZin2, ouabain; baseline-ratio fluorescence slope, 10–20 s after thallium | shares compounds with KCC2 mod;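 active = thallium flux rate significantly above the same plate's solvent-only control wells, beyond their mean plus 3 SD; inconclusive = the two replicate wells gave conflicting results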
KCC2 ouabain – KCC2 inhibitors and activators, ouabain retest, confirmation, HEK-KCC2 cells. hit rate 48% among 3,700. HEK293-KCC2, thallium flux FluoZin2 fluorescence; bidirectional: low = inhibitor, high = activator. raw Tl+ flux slope (below DMSO = inhibition, above = activation) at 10 µM. AID 1717, 2009. shares compounds with KCC2 mod;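 active = thallium flux slope beyond 3 SD from same-plate DMSO control mean in most replicates, usually higher, sometimes lower; inconclusive = repeat tests gave conflicting results; inactive = no significant difference from controls in most replicates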;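 also: slope of initial-normalized fluorescence between seconds 10 and 20 after thallium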
HEK counter2 – native HEK Tl+ uptake effects, second counter-screen – HEK cells, counterscreen 2, counter-screen for KCC2 modulator project, confirmation; shares compounds with KCC2 mod; HEK293 parental, thallium flux FluoZin-2 fluorescence slope; thallium flux slope at 10 µM; hit rate 33% among 3,700; AID 1718, 2009;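 active = thallium flux slope above the same plate's solvent-control mean plus 3 SD in both duplicate wells; inconclusive = duplicate wells that disagreed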;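 also: run without ouabain in cells lacking the KCC2 cotransporter; slope of fluorescence scaled to its starting value between 10 and 20 s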
Starred values were filed as active, the others as inactive; i = inactive; ? = inconclusive; · = no result given. Rows were chosen to be rich in hits. Some 4.1% of all compounds tested hit in one or more screens of this group.

SMILES	KCNK3 block	KCNK9 inh	hERG protect	KCNQ1 block	KCC2 mod	KCNQ1 pot	KCC2 sec1	KCC2 bumet counter	KCC2 sec2	HEK counter1	KCC2 ouabain	HEK counter2
COc1cc(C(=O)NC(=S)N(C)Cc2ccccc2)cc(OC)c1OC	i	i	-6	i	11*	i	0.018*	0.051*	0.031	0.017*	0.033*	0.012*
CCCCOc1cccc(C(=O)NC(=S)Nc2cccnc2)c1	i	i	-3	i	6*	i	0.013*	0.087*	0.036	0.029*	0.052*	0.013*
c1cnc(N2CCN(c3nc4ccccc4n4cnnc34)CC2)nc1	i	i	-6	i	·	i	·	·	·	·	·	·
CCOc1ccc(C2=Nn3c(nnc3-c3ccccn3)SC2)cc1	i	i	-17	i	-0.76	i	0.01	0.0062	0.034	0.0064	0.022	0.01
Cc1cccc(C(=O)NCC(=O)OCc2nc(N)nc(Nc3ccccc3C)n2)c1	i	·	·	·	·	·	·	·	·	·	·	·
CC(=O)Nc1ccc(NC(=O)CSc2nc(=O)n(Cc3cccnc3)c3c2CCC3)cc1	i	·	·	·	·	·	·	·	·	·	·	·
COc1ccc(C2c3ccsc3CCN2C(C)=O)cc1 (stereo not given)	i	i	-13	i	-0.47	i	·	·	·	·	·	·
CCOC(=O)C1=C(Cc2ccc(OC)cc2)C(=O)c2ccccc2C1=O	i	·	·	·	6.6*	·	0.0076	0.0082*	0.03	0.011*	0.018	?
Cc1nn(-c2ccccc2)c(C)c1/C=N/n1c(-c2ccccc2Br)n[nH]c1=S	i	i	-4	i	10*	i	0.0064	0.042*	0.031	0.011*	?	?
COc1ccc2c(c1)O[C@H](c1ccc3c(c1)OCO3)[C@@H](OC(=O)Nc1cc(OC)c(OC)c(OC)c1)C2=O	·	i	-8	i	0.82	i	·	·	·	·	·	·
CC(C)Oc1ccccc1OCCCOc1cccc2cccnc12	i	i	-20	i	-3.8*	i	0.0071	0.0049	?	0.0064	0.017*	0.01
Cn1c(=O)c2c(nc(NCC3CCCC(CN)C3)n2Cc2ccc(Cl)cc2Cl)n(C)c1=O (stereo not given)	i	i	-7	i	·	i	·	·	·	·	·	·
NC(=O)c1ccc(NC(=O)Cc2csc(-c3ccccc3)n2)cc1	i	i	-5	i	-0.87	i	·	·	·	·	·	·
CC(C)Cn1c(-c2csc(C(C)C)c2)n[nH]c1=S	i	i	-8	i	21*	i	0.015*	0.08*	0.035	0.032*	0.056*	0.012*
Cc1ccc(C(=O)COC(=O)c2cn3ccccc3n2)cc1	i	i	-1	i	-0.058	i	·	·	·	·	·	·
COc1cc(OC)c(OC)cc1/C=C/C(=O)OCC(=O)Nc1c(C)n(C)n(-c2ccccc2)c1=O	i	·	·	·	·	·	·	·	·	·	·	·
O=S(=O)(CCCc1ccccc1)c1ncn[nH]1	i	i	-1	i	4.7*	i	0.007	0.0044	0.031	0.0065	0.017	0.0093
CCCCNC(=S)N/N=C/c1ccccc1F	i	i	0	i	7.2*	i	0.011	0.038*	0.033	0.019*	?	0.012*
COc1ccc(NC2CCCN(C(=O)CCc3cccc(F)c3)C2)cc1 (stereo not given)	i	i	-10	i	·	i	·	·	·	·	·	·
O=C(Cc1ccc(S(=O)(=O)N2CCOCC2)s1)NCCc1ccc(F)cc1	i	i	-14	i	·	i	·	·	·	·	·	·
Cc1ccc(-n2nnnc2SCC(=O)N2CCc3ccccc3C2)cc1	i	i	-7	i	-3.6*	i	0.0075	0.0059	0.028	0.0071	0.021*	0.011
NS(=O)(=O)c1ccc(NC(=O)COC(=O)c2ccc(S(=O)(=O)N3CCOCC3)cc2)cc1	i	·	·	·	·	·	·	·	·	·	·	·
COc1ccc2c(c1)O[C@@H](c1cccc(C(F)(F)F)c1)[C@H](OC(=O)NCCc1ccc(OC)c(OC)c1)C2=O	·	i	8.4*	i	38*	8*	0.0067	0.028*	?	0.029*	0.037*	0.022*
CCOC(=O)[C@H]1[C@H]2COc3ccc(OC)cc3[C@@H]2N2C(=O)c3cc(F)c(F)cc3NC(=O)[C@@]12C	i	·	·	·	·	·	·	·	·	·	·	·
COc1ccccc1OCc1cc(C(=O)NCc2ccc(N3CCCC3=O)cc2)no1	i	i	-7	i	·	i	·	·	·	·	·	·
O=C(NCc1cccs1)c1nc2c(nnn2Cc2ccc(F)cc2)c(=O)[nH]1	i	i	-11	i	-2.3*	i	0.0062	?	0.023*	0.0069	?	0.0093
COc1ccc(-c2nnc3n(CCc4ccccc4)c(=O)c4ccccc4n23)cc1OC	i	i	0	i	4.4*	i	0.0088	0.017*	0.028	0.0097*	?	?

From PubChem
